Data as given in ChEMBL document CHEMBL4219168, “Design, synthesis, and evaluation of l-cystine diamides as l-cystine crystallization inhibitors for cystinuria” (Bioorg Med Chem Lett, 2018).
Activity calls are given as the source filed them. The rule behind the calls is not given here.

Tests used:
[1] = test system: Cystine; experiment: Inhibition of L-cystine crystallization assessed as increase in apparent aqueous solubility after 72 hrs by fluorescence assay
How it was run: (§1)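 Dose-response curves were run in supersaturated aqueous L-cystine, with apparent solubility read by fluorescence assay. EC2x is the effective concentration that doubles the apparent solubility of L-cystine in water. The ratio is the potency gain over the CDME control.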

[2] = test system: Cystine; experiment: Inhibition of L-cystine crystallization assessed as increase in apparent aqueous solubility after 72 hrs by fluorescence assay relative to CDME; how it was run: as §1
[3] = test system: Cystine; experiment: Inhibition of L-cystine crystallization assessed as increase in apparent aqueous solubility at 2 to 10 uM after 72 hrs by fluorescence assay relative to CDME
[4] = test system: Cystine; experiment: Inhibition of L-cystine crystallization assessed as increase in apparent aqueous solubility at 2 to 10 uM after 72 hrs by fluorescence assay
How it was run: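 Supersaturated L-cystine in Millipore water was spiked 1:100 with 1 mM or 200 μM diamide stock, giving final 10 μM or 2 μM. Mixtures were held at 25 °C for 72 h. Apparent L-cystine solubility was then read with an in-house fluorescence assay. CDME served as positive control and water as blank.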

SMILES	EC2 [1] [µM]	fold change (FC) [2]	inhibition [3]	inhibition [4]
COC(=O)[C@@H](N)CSSC[C@H](N)C(=O)OC	6.37			
CN[C@@H](CSSC[C@H](NC)C(=O)NCCO)C(=O)NCCO			inactive	inactive
N[C@@H](CSSC[C@H](N)C(=O)NC1CC1)C(=O)NC1CC1	3.53	1.8		
CN[C@@H](CSSC[C@H](NC)C(=O)NC1CC1)C(=O)NC1CC1			inactive	inactive
CN[C@@H](CSSC[C@H](NC)C(=O)N(C)C)C(=O)N(C)C			inactive	inactive
N[C@@H](CSSC[C@H](N)C(=O)NCCO)C(=O)NCCO	2.02	3.2		
CCN(CC)C(=O)[C@H](CSSC[C@H](NC)C(=O)N(CC)CC)NC			inactive	inactive

More lines, now with the values ahead:

EC2 [1] [µM]	fold change (FC) [2]	inhibition [3]	inhibition [4]	SMILES
0.26	24.5			CN1CCN(C(=O)[C@@H](N)CSSC[C@H](N)C(=O)N2CCN(C)CC2)CC1
		inactive	inactive	CN[C@@H](CSSC[C@H](NC)C(=O)N1CCCC1)C(=O)N1CCCC1
		inactive	inactive	CN[C@@H](CSSC[C@H](NC)C(=O)N1CCOCC1)C(=O)N1CCOCC1
1.59	4			N[C@@H](CSSC[C@H](N)C(=O)N1CCCCC1)C(=O)N1CCCCC1
		inactive	inactive	CN[C@@H](CSSC[C@H](NC)C(=O)N1CCCCC1)C(=O)N1CCCCC1
0.86	7.4			N[C@@H](CSSC[C@H](N)C(=O)N1CCOCC1)C(=O)N1CCOCC1
